For series [1], the system named is BV-2. The series is described as follows: Cytotoxicity against mouse BV2 cells assessed as reduction in cell viability at 1 to 100 uM after 24 hrs by MTT assay. It is filed as cell-based. The note with it: bv-2, 24 h. The gist of the method:
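BV2 cells after 24 h treatment; supernatant removed, MTT 0.25 mg/mL added for 4 h at 37 °C, formazan dissolved in DMSO, absorbance read at 490 nm.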

The test system of series [2] is BV-2. Description: Antineuroinflammatory activity in mouse BV2 cells assessed as inhibition of LPS-induced nitric oxide production after 24 hrs by griess assay. The format is functional, cell-based. The note with it: BV-2, 24 h. The gist of the method:
(§1)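 BV2 microglia plated at 5 × 10^4 cells/well, exposed to compound (1, 3, 10, 30, 100 μM) together with LPS 100 ng/mL for 24 h. Nitrite in medium quantified by Griess reagent (1% sulfanilamide; 0.1% naphthylethylenediamine dihydrochloride, 2% phosphoric acid), 15 min at room temperature, absorbance 540 nm. Mean ± SE of three independent experiments.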
In general terms: The Griess reaction detects nitrite, a stable product of nitric oxide.

Series [3] deals with BV-2. Description: Antineuroinflammatory activity in mouse BV2 cells assessed as inhibition of LPS-induced nitric oxide production at 100 uM after 24 hrs by griess assay. The format is functional, cell-based. The gist of the method:
as §1

The structures appear in SMILES notation. The source made the active and inactive calls. No cut-off for these calls is given here.

Take `CC(C)=CC[C@@]1(O)C(=O)C(C(=O)CC(C)C)=C(O)C2=C1OC(C)(C)[C@@H](O)C2`: the Activity entry with BV-2 [1] was “Non-Toxic”.
On the same count and under the same terms, next, `CC(C)=CC[C@@]1(O)C(=O)C(C(=O)CC(C)C)=C(O)C2=C1O[C@H](C(C)(C)O)C2`: “Non-Toxic”; `CC(C)=CC[C@@]1(O)C(=O)C(C(=O)C(C)C)=C(O)C2=C1O[C@H](C(C)(C)O)C2`: “Non-Toxic”.
For the compound `CC(C)=CC[C@@]1(O)C(=O)C(C(=O)CC(C)C)=C(O)C2=C1O[C@@H](C(C)(C)O)C2`, the Activity result in the series on BV-2 [1] is given as “Non-Toxic”.
The same measure, in the same setting: next, `CC(C)=CCC1(CC=C(C)C)C(=O)C(O)=C(O)C1=O` [HULUPINIC ACID]: “Non-Toxic”.
On the same count and under the same terms, next, `CC(C)=CC[C@@]1(O)C(=O)C(C(=O)CC(C)C)=C(O)C2=C1OC(C)(C)[C@H](O)C2`: “Non-Toxic”.
In the case of `COc1cc(O)c(CC=C(C)C)c(O)c1C(=O)/C=C/c1ccc(O)cc1` [XANTHOHUMOL], the IC50 (as a rule, the concentration at which inhibition is half-maximal) in the series on BV-2 [2] was 7.92 µM. Also, in the series on BV-2 [1], the Activity entry is “Non-Toxic”.
Take `CC1(C)C[C@@H](O)[C@@]23CC[C@H](O)[C@@](C)(CC[C@H]12)C3`: the Activity entry with BV-2 [1] is listed as “Non-Toxic”.
On the same count and under the same terms, next, `CC(C)=CCc1c(O)c2c(c(C(=O)CC(C)C)c1O)O[C@@H](C(C)(C)O)C2`: “Non-Toxic”.
With `CC(C)=CC[C@@]1(O)C(=O)C(C(=O)C(C)C)=C(O)C2=C1OC(C)(C)[C@@H](O)C2`, the Activity entry in the series with BV-2 [1] is given as “Non-Toxic”. Also, the inhibition result in the series on BV-2 [3] was “Active”.
For the compound `CC(C)=CCc1c(O)cc(O)c2c(=O)cc(C(C)C)oc12`, the concentration for half-maximal inhibition (IC50) with BV-2 [2] is 21.4 µM. The Activity result with BV-2 [1] is “Non-Toxic”.
Take `CC(C)(O)[C@H]1C[C@@](C(=O)O)([C@H]2CC(=O)OC2(C)C)C(=O)O1`: the Activity result in the series on BV-2 [1] is recorded as “Non-Toxic”.
The same measure, in the same setting: next, `CC(C)=CCc1c(O)c2c(c(C(=O)CC(C)C)c1O)O[C@H](C(C)(C)O)C2`: “Non-Toxic”.
Turning to `COc1ccc(/C=C/C(=O)c2c(O)cc(OC)c(CC=C(C)C)c2O)cc1`, the half-inhibitory concentration (IC50) in the series on BV-2 [2] turned out to be 57.7 µM. Moreover, the Activity result in the series with BV-2 [1] is recorded as “Non-Toxic”.
As to `COc1cc(O)c(CC=C(C)C)c2c1C(=O)C[C@@H](c1ccc(O)cc1)O2`, the IC50 in the series on BV-2 [2] stood at 19.5 µM. The Activity result in the series with BV-2 [1] is recorded as “Non-Toxic”.
`CC(C)=CCC1=C2O[C@H](C(C)(C)O)C[C@@]2(O)C(=O)C(C(=O)CC(C)C)=C1O`: the Activity entry in the series on BV-2 [1] is on record as “Non-Toxic”.

For the origin of these results see ChEMBL document CHEMBL4130570, “Characteristic α-Acid Derivatives from Humulus lupulus with Antineuroinflammatory Activities” (J Nat Prod, 2017).
